Measurements as given in ChEMBL document CHEMBL1165888, “Synthesis and study of antiproliferative activity of novel thienopyrimidines on glioblastoma cells” (Eur J Med Chem, 2010).
pIC50: −log10 of the molar value.

Tested on: DBTRG-05MG
Assay: Cytotoxicity against human DBTRG-05MG cells after 72 hrs by MTT assay
Assay type: functional, cell-based
In short: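 DBTRG.05-MG cells were grown in RPMI 1640 with 10% heat-inactivated FCS at 37 °C and 5% CO₂. They were seeded at 6×10^3 per well, cultured 72 h, then exposed 72 h to serial dilutions in DMSO (≤1%, ≤200 μM). Viability was read by MTT (0.5 mg/mL, 37 °C), DMSO-solubilized, A570/630, as % of untreated wells. IC50 came from curves; triplicates, mean ± SD.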

Row | SMILES | pIC50
1 | c1ccc(Nc2ncnc3sc4ccccc4c23)cc1 | 3.96
2 | c1ccc(Nc2ncnc3sc4c(c23)CCCC4)cc1 | 3.23
3 | CN(C)c1ncnc2sc3ccccc3c12 | 3.86
4 | COc1ccc(Nc2ncnc3sc4ccccc4c23)cc1 | 3.93
5 | CN(C)c1ncnc2sc3c(c12)CCCC3 | 3.83
6 | COc1ccccc1Nc1ncnc2sc3c(c12)CCCC3 | 3.24
7 | Cc1ccccc1Nc1ncnc2sc3c(c12)CCCC3 | 3.32
8 | COc1ccccc1Nc1ncnc2sc3ccccc3c12 | 4.39
9 | Cc1ccccc1Nc1ncnc2sc3ccccc3c12 | 4.21
10 | COc1ccc(Nc2ncnc3sc4c(c23)CCCC4)cc1 | 3.82
